What is called IC50 is the midpoint of a concentration-inhibition curve. As usually defined, the MTD is the largest dose that counted as tolerated. The low end stands for a narrow tolerated range, the high end for a wide tolerated range. By ILS is commonly meant how much longer treated animals lived than controls. A high value points to much gain in survival.

We go through 29 compounds from ChEMBL document CHEMBL1124613, “Synthesis, tubulin binding, antineoplastic evaluation, and structure-activity relationship of oncodazole analogues” (J Med Chem, 1989).

The subject of assay [1] is B16. The assay is described as follows: Inhibition B16 melanoma cell monolayer proliferation. It is filed as functional, cell-based. Particulars: Mus musculus. The method, boiled down: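 Mouse B16 melanoma cells grown as monolayers with continuous 72-h exposure to compound. IC50 is the concentration that inhibits proliferation by 50%.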
Assay [2] concerns the target Tubulin alpha chain (Sus scrofa, UniProt P02550). The assay is described as follows: Displacement of 5.8 uM [3H]-oncodazole from homogeneous tubulin. In a few lines: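 Equilibrium binding to soluble, homogeneous tubulin, measured by displacement of 5.8 μM [³H]oncodazole. IC50 (μM) is the concentration that displaces the label, given as mean ± SEM.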
The subject of assay [3] is Mus musculus. In words: In vivo Maximum tolerated dose in syngeneic B6D2F1 female mice bearing ip implanted P388 leukemia. Type of assay: functional. The method, boiled down: (§1)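 Female B6D2F1 mice given ip implants of 10⁶ P388 leukemia cells. Drug given ip on days 1-5 after implantation at 320-20 mg/kg per day; maximally tolerated dose reported in mg/kg per day. Percent increase in lifespan taken at that dose from median survival time versus untreated controls. Under 25% increase counts as negative.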

Assay [4] deals with Mus musculus. The assay is described as follows: In vivo percent increase in life span at Maximum tolerated dose in syngeneic B6D2F1 female mice bearing ip implanted P388 leukemia; Negative. It is filed as functional. In a few lines:
as §1

Assay [5] deals with Mus musculus. In words: In vivo percent increase in life span at Maximum tolerated dose in syngeneic B6D2F1 female mice bearing ip implanted P388 leukemia. It is filed as functional. The method, boiled down: as §1
Assay [6] has as its system Mus musculus. The assay is described as follows: Compound was tested in vivo for percent increase in life span at Maximum tolerated dose in syngeneic B6D2F1 female mice bearing intraperitoneally implanted P388 leukemia (exp 2). It is filed as functional. The method, boiled down: as §1

Chain of Tubulin alpha chain (P02550 whole entry, looked up): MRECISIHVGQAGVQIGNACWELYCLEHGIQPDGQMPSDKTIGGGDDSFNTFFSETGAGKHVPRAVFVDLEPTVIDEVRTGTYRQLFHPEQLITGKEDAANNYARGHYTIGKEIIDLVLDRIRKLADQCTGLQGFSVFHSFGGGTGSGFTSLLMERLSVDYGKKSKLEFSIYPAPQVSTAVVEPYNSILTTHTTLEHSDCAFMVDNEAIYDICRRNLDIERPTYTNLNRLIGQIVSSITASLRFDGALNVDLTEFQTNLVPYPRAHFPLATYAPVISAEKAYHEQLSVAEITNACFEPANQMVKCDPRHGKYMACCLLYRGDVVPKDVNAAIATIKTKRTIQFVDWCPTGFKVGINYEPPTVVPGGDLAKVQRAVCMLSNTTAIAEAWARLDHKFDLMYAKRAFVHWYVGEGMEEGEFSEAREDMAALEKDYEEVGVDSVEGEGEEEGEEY

With `COC(=O)Nc1nc2cc(C(=O)c3cc(CO)cs3)ccc2[nH]1`, the IC50 in assay [1] stood at 1.8 µM; in assay [2], 22 µM.

As to `COC(=O)Nc1nc2cc(C(=O)c3cc(CC(=O)O)cs3)ccc2[nH]1`, the concentration for half-maximal inhibition (IC50) in assay [1] was 2 µM; in assay [2] it was 442 µM. The compound also displayed an MTD in assay [3] of 80 mg/kg. In addition, in assay [4], the ILS is reported as below 25%.

`CCCOC(=O)Nc1nc2cc(C(=O)c3cccs3)ccc2[nH]1` showed an IC50 in assay [1] of 0.5 µM. In assay [3], the MTD was above 320 mg/kg. The compound further displayed an ILS in assay [4] below 25%.

`COC(=O)Nc1nc2cc(C(=O)c3cccs3)ccc2n1C`: in assay [1], half-maximal inhibition (IC50) required 20 µM. The MTD in assay [3] came to 160 mg/kg. In assay [4], this compound yielded an ILS below 25%.

As for `COC(=O)Nc1nc2cc(C(=O)c3ccc(C)s3)ccc2[nH]1`, the IC50 in assay [1] stood at 10 µM. The same compound came in with an MTD in assay [3] of 160 mg/kg. In assay [4], this compound registered an ILS below 25%.

In assay [1], `COC(=O)Nc1nc2cc(C(=O)c3cccs3)ccc2n1CCN` registered an IC50 of 30 µM. This compound also had an MTD in assay [3] of 80 mg/kg. For the same compound, the ILS in assay [4] is below 25%.

`COC(=O)Nc1nc2ccc(C(=O)c3cc(C([N+]#N)C(F)(F)F)cs3)cc2[nH]1` (centres undefined): the IC50 in assay [1] was found to be 0.14 µM; in assay [2] it was 8.3 µM.

Consider `COC(=O)Nc1nc2cc(C(=O)c3cc(C)cs3)ccc2[nH]1`, for which the IC50 in assay [1] came out at 0.1 µM; in assay [2], 17.6 µM. In assay [3], this compound returned an MTD of 80 mg/kg. This compound registered an ILS in assay [5] of 95%.

In assay [1], `COC(=O)Nc1nc2cc(C(=O)c3cccs3)c(C)cc2[nH]1` came in with an IC50 of 8 µM. Besides, the MTD in assay [3] is above 320 mg/kg. Moreover, the ILS in assay [4] was below 25%.

Consider `COC(=O)N(C)c1nc2cc(C(=O)c3cccs3)ccc2[nH]1`, for which the IC50 in assay [1] worked out at 50 µM. In addition, in assay [3], the MTD stood at 40 mg/kg. The increase in life span (ILS) in assay [4] is on record as below 25%.

In the case of `COC(=O)Nc1nc2cc(C(=O)c3cc(CC#N)cs3)ccc2[nH]1`, the IC50 in assay [1] turned out to be 0.02 µM; in assay [2] it was 2.9 µM. In assay [3], the MTD was determined as 160 mg/kg. The ILS in assay [5] and in assay [6] was 80% throughout.

On to `COC(=O)Nc1nc2cc(C(=O)c3cc(CNC(=O)OC(C)(C)C)cs3)ccc2[nH]1`, for which the IC50 in assay [1] came to 0.5 µM; in assay [2] it was 23.3 µM. For the same compound, the MTD in assay [3] was determined as 160 mg/kg. The same compound came in with an ILS in assay [4] below 25%.

As to `COC(=O)Nc1nc2cc(C(=O)c3cc(CC(=O)OC(C)(C)C)cs3)ccc2[nH]1`, the IC50 in assay [1] was found to be 0.07 µM; in assay [2], 7.5 µM. This compound also yielded an MTD in assay [3] of 160 mg/kg. Also, the ILS in assay [5] was determined as 105%.

Turning to `COC(=O)Nc1nc2ccc(C(=O)c3cc(COC(=O)c4ccccc4)cs3)cc2[nH]1`, the IC50 in assay [2] is 1.95 µM.

On to `COC(=O)Nc1nc2cc(C(=O)c3cc(C(=O)C(F)(F)F)cs3)ccc2[nH]1`, for which the IC50 turned out to be 0.14 µM in assay [1] and 16 µM in assay [2].

On to `COC(=O)Nc1nc2cc(C(=O)c3cccs3)ccc2n1CCCCN`, for which, in assay [1], the IC50 is 30 µM. The MTD in assay [3] is 80 mg/kg. This compound showed an ILS in assay [4] below 25%.

On to `CCOC(=O)Cc1csc(C(=O)c2ccc3[nH]c(NC(=O)OC)nc3c2)c1`, for which the figures for the IC50 in assay [1] and in assay [2] were 0.02 µM and 0.88 µM, respectively. Further, the MTD in assay [3] was 80 mg/kg. For the same compound, the ILS in assay [5] and in assay [6] was 55% each time.

The compound `COC(=O)Nc1nc2cc(C(=O)c3cccs3)ccc2n1CCNC(=O)OCc1ccccc1` registered an IC50 in assay [1] of 20 µM.

In the case of `COC(=O)Nc1nc2c(C)c(C(=O)c3cccs3)ccc2[nH]1`, the IC50 in assay [1] came to 4 µM; in assay [2], 106 µM. In addition, the MTD in assay [3] turned out to be 40 mg/kg. In assay [4], this compound gave an increase in lifespan (ILS) below 25%.

As to `CCOC(=O)Nc1nc2cc(C(=O)c3cccs3)ccc2[nH]1`, in assay [1], the IC50 turned out to be 0.2 µM. Besides, in assay [3], the MTD turned out to be 160 mg/kg. The ILS in assay [4] is below 25%.

`COC(=O)Nc1nc2cc(C(=O)c3cc(CC(=O)NCCN)cs3)ccc2[nH]1` returned an IC50 in assay [1] above 70 µM. Besides, the MTD in assay [3] worked out at 80 mg/kg. In addition, the ILS in assay [4] is below 25%.

For the compound `COC(=O)Nc1nc2cc(C(=O)c3cc(CN)cs3)ccc2[nH]1`, the IC50 in assay [1] worked out at 2 µM; in assay [2], 120 µM. Moreover, in assay [3], the MTD came to 20 mg/kg. The ILS in assay [4] was below 25%.

Consider `COC(=O)Cc1csc(C(=O)c2ccc3[nH]c(NC(=O)OC)nc3c2)c1`, for which the figures for the IC50 in assay [1] and in assay [2] were 0.04 µM and 5 µM, respectively. For the same compound, the MTD in assay [3] turned out to be 30 mg/kg. Besides, the ILS in assay [5] is 65%.

For the compound `COC(=O)Nc1nc2c(C)cc(C(=O)c3cccs3)cc2[nH]1`, the IC50 in assay [1] is 0.06 µM; in assay [2], 0.86 µM. The compound also gave an MTD in assay [3] of 30 mg/kg. Also, the ILS in assay [5] is 45%; in assay [6] it was 50%.

`CC(C)OC(=O)Nc1nc2cc(C(=O)c3cccs3)ccc2[nH]1`: the IC50 in assay [1] worked out at 0.2 µM; in assay [2], 14 µM. This compound showed an MTD in assay [3] of 320 mg/kg. Besides, the figures for the ILS in assay [5] and in assay [6] were 45% and 30%, respectively.

In turn, `COC(=O)Nc1nc2cc(C(=O)c3cc(CC(=O)OCc4ccccc4)cs3)ccc2[nH]1` had an IC50 in assay [2] of 5.2 µM.

For `COC(=O)Nc1nc2cc(C(=O)c3sccc3C)ccc2[nH]1`, it took 2 µM to reach half-maximal inhibition in assay [1] (IC50). In assay [3], the MTD is above 320 mg/kg. This compound also gave an ILS in assay [4] below 25%.

`COC(=O)Nc1nc2cc(C(=O)c3cccs3)ccc2[nH]1` [NOCODAZOLE]: the IC50 in assay [1] was found to be 0.1 µM; in assay [2], 5.7 µM. The compound also registered an MTD in assay [3] of 80 mg/kg. The ILS in assay [5] was 75%.

Regarding `COC(=O)Nc1nc2ccc(C(=O)c3cccs3)cc2n1C` [NOCODOZOLE], the midpoint of inhibition in assay [1], the IC50, lay at 40 µM. Further, in assay [3], the MTD was above 320 mg/kg. The compound also yielded an ILS in assay [4] below 25%.
